Source: PubChem BioAssay
SR-BI DiI inh: inhibitors of mouse SR-BI mediated HDL lipid uptake; ldlA[mSR-BI] CHO cells, DiI-HDL uptake fluorescence, 3 h; inhibition, % at 12.5 µM; 320,000 compounds, 0.96% hits; AID 488896;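 active = mean replicate inhibition of at least 70% and a set share of replicates each scoring 70 or more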
SMARCA2 act: SMARCA2 function activation, primary screen; MG213 cells, MMTV-luciferase reporter, dexamethasone, overnight; activation, % at 9.1 µM; 370,000 compounds, 1% hits; AID 652017; in the data active = activation above about 7.8%
SR-BI uptake up: SR-BI HDL lipid transfer activation; CHO ldlA[mSR-BI] cells, DiI-HDL uptake fluorescence, 3 h; 100 = double the neutral-control signal; activation, % at 12.5 µM; 320,000 compounds, 0.096% hits; AID 504775;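 active = mean replicate activation of at least 60% and every replicate at or above 60%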
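system = CHO ldlA[mSR-BI] cells, LDL receptor-null, SR-BI overexpressing | medium = Ham's F12 with 0.5% BSA, HEPES 25 mM, pH 7.4 | probe or stimulus = DiI-HDL 10 µg/mL | compound dosing = single-point compound dose | incubation = compound exposure 3 h, 37 °C | technique = DiI fluorescence, bottom read | read-out = cell-associated DiI fluorescence as measure of HDL uptake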
Lipid droplet: modulators of hepatic lipid droplet formation; AML12 mouse hepatocytes, oleate lipid droplets, BODIPY imaging; inhibition, % at 6.5 µM; 240,000 compounds, 0.4% hits; AID 1656;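 active = lipid droplet intensity inhibited by at least 50%, with more than 500 cells counted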
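Assay system: AML12 hepatocytes (mouse); Probe or stimulus: oleic acid at 100 µM to induce lipid droplet formation; Dosing: compound at 6.5 µM only; Schedule: compound with oleate, overnight; Detection: fluorescence imaging, 20x objective, two fields per well; Measure: % inhibition of lipid droplet signal.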
Yeast superoxide: caloric restriction mimetics inhibiting age-related superoxide in yeast | AID 2690 | superoxide response (% of plate mean), % at 10 µM | 330,000 compounds, 0.18% hits | S. cerevisiae aged cells, superoxide DHE fluorescence; stronger effect = lower value;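 active = superoxide response under a set limit, about three screen SD below normal, cut at about 65% in these data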;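 also: yeast aged for seven days with compound at 30 °C before DHE staining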
AHR act: activators of human aryl hydrocarbon receptor | 320,000 compounds, 2.5% hits | activation, % at 5 µM | P35869 | AHR-responsive luciferase reporter cells, luminescence | AID 2796; in the data active = activation above about 47%
Hits are given with their value. The list is not random: actives were taken first. Their share in the collection is about 4.3%.

Screening COc1ccc(/C=N/NC(=O)c2cccc(Br)c2)cc1CSc1ccccn1 returned SR-BI DiI inh inactive, SMARCA2 act inactive, SR-BI uptake up inactive, Lipid droplet inactive, Yeast superoxide inactive and AHR act 56.0.
`COc1cccc(Nc2nc3ccccc3nc2-n2nc(C)cc2C)c1` gave SMARCA2 act inactive, Yeast superoxide inactive and AHR act inactive.
`O=C(CSc1nn(-c2ccc(Cl)cc2)c(=S)s1)N1CCN(C(=O)c2ccco2)CC1` gave SR-BI DiI inh 84.4, SMARCA2 act inactive, SR-BI uptake up inactive, Yeast superoxide inactive and AHR act inactive.
For O=C(NCc1ccccn1)c1cc(-c2ccc(-c3ccccc3)cc2)nc2ccccc12 the results were SR-BI DiI inh inactive, SMARCA2 act inactive, SR-BI uptake up inactive, Lipid droplet inactive, Yeast superoxide inactive and AHR act 66.0.
Screening C=CCN1C(=O)[C@@H](CC(=O)NCc2ccccc2)[C@]2(C(=O)OC)CCCCC=C12 returned SMARCA2 act inactive.
For CCN(CC)C(=O)c1[nH]cnc1C(=O)Nc1cccc(C)c1 the results were SR-BI DiI inh inactive, SMARCA2 act inactive, SR-BI uptake up inactive, Yeast superoxide inactive and AHR act 54.
Screening COc1ccc(C(=O)c2c3ccc(C(F)(F)F)cc3[n+]([O-])n2CCCN)cc1 returned SR-BI DiI inh inactive, SMARCA2 act inactive, SR-BI uptake up inactive, Yeast superoxide inactive and AHR act 64.5.
COc1ccccc1NC(=O)NC(=O)c1ccccc1 was read as SR-BI DiI inh inactive, SMARCA2 act inactive, SR-BI uptake up inactive, Lipid droplet inactive, Yeast superoxide inactive and AHR act 48.8.
`C[C@@]12C(=O)OC(=O)[C@]1(C)C1CCC2O1` gave SR-BI DiI inh 89, SMARCA2 act inactive, SR-BI uptake up inactive, Yeast superoxide 51 and AHR act inactive.
`C=CCN1[C@H](C)COc2cccc(N3CCCC3)c2S1(=O)=O` gave SMARCA2 act inactive.
Screening O=C(Nc1ccc(Cl)c(Cl)c1)c1ccncc1 returned SR-BI DiI inh inactive, SMARCA2 act inactive, SR-BI uptake up inactive, Lipid droplet inactive, Yeast superoxide inactive and AHR act 64.8.
`CC(C)c1nnc(NC(=O)c2sc3ccccc3c2Cl)s1` gave SR-BI DiI inh inactive, SMARCA2 act inactive, SR-BI uptake up inactive, Yeast superoxide inactive and AHR act 71.
Cc1cc(C)c(OCCCn2ccnc2)c(C)c1 was read as SR-BI DiI inh inactive, SMARCA2 act inactive, SR-BI uptake up inactive and Yeast superoxide inactive.
Screening Cn1c(CC(=O)Nc2ccccc2)c(Sc2ccccc2)c2ccccc21 returned SR-BI DiI inh inactive, SMARCA2 act inactive, SR-BI uptake up inactive, Lipid droplet inactive, Yeast superoxide inactive and AHR act inactive.
`Oc1ccccc1CNc1cccc2cccnc12` gave SR-BI DiI inh inactive, SMARCA2 act inactive, SR-BI uptake up inactive, Lipid droplet inactive, Yeast superoxide inactive and AHR act inactive.
For Brc1ccc(-c2cnc(-c3cccs3)o2)cc1 the results were SR-BI DiI inh inactive, SMARCA2 act inactive, SR-BI uptake up inactive, Yeast superoxide inactive and AHR act 66.
Screening CN(C)c1ccc(NC(=O)c2ccc(Cn3cc([N+](=O)[O-])cn3)cc2)cc1 returned SR-BI DiI inh inactive, SMARCA2 act inactive, SR-BI uptake up inactive, Lipid droplet inactive, Yeast superoxide inactive and AHR act 71.
`NC(=O)N/N=C/c1sc(N2CCCCC2)nc1-c1cccs1` gave SR-BI DiI inh inactive, SMARCA2 act inactive, SR-BI uptake up inactive, Yeast superoxide inactive and AHR act inactive.
`Nc1nc(OCC2CCCCC2)c2[nH]cnc2n1` gave SR-BI DiI inh inactive, SMARCA2 act inactive, SR-BI uptake up inactive, Lipid droplet inactive, Yeast superoxide inactive and AHR act 56.
Screening C=CCN=C1NC(c2ccccc2C(F)(F)F)C(C(=O)OC)=C(C)N1Cc1ccc(C(F)(F)F)cc1 (configuration not stated) returned SMARCA2 act inactive.
`C=CCn1c(O)c(N=NC(=O)CNC(=O)c2cccs2)c2ccccc21` gave SR-BI DiI inh inactive, SMARCA2 act inactive, SR-BI uptake up inactive, Lipid droplet inactive, Yeast superoxide inactive and AHR act 61.3.
For COCc1c(C(=O)Nc2ccc(Cl)cc2F)oc2ccccc12 the results were SR-BI DiI inh inactive, SMARCA2 act inactive, SR-BI uptake up inactive, Lipid droplet inactive, Yeast superoxide inactive and AHR act 71.
Screening O=P(Cc1cccc[n+]1[O-])(c1ccccc1)c1ccccc1 returned SR-BI DiI inh inactive, SMARCA2 act inactive, SR-BI uptake up inactive, Lipid droplet inactive, Yeast superoxide inactive and AHR act inactive.
O=C(NC1CC1)C1=C[C@@H](c2c[nH]c3ccccc23)C[C@@H](OCCCCO)O1 was read as SR-BI DiI inh inactive, SMARCA2 act inactive, SR-BI uptake up inactive, Lipid droplet inactive, Yeast superoxide inactive and AHR act 64.5.
Screening CCn1c2ccccc2c2cc(NC(=O)Cc3ccc(S(=O)(=O)N4CCOCC4)s3)ccc21 returned SR-BI DiI inh inactive, SMARCA2 act inactive, SR-BI uptake up inactive, Lipid droplet inactive, Yeast superoxide inactive and AHR act 51.4.
For O=C(Nc1ccc(F)c(Cl)c1)c1cccnc1 the results were SR-BI DiI inh inactive, SMARCA2 act inactive, SR-BI uptake up inactive, Yeast superoxide inactive and AHR act inactive.
`C[C@H](CO)N1C[C@H](C)[C@@H](CN(C)C(=O)c2ccncc2)OCc2cn(nn2)CCCC1=O` gave SMARCA2 act inactive.
For NC(=O)NN=C1CCC(O)CC1CC(=O)O (configuration not stated) the results were SMARCA2 act inactive.
`Cc1csc(NC(=O)c2cc(C)nc3ccccc23)n1` gave SR-BI DiI inh inactive, SMARCA2 act inactive, SR-BI uptake up inactive, Lipid droplet inactive, Yeast superoxide inactive and AHR act inactive.
`CCOC(=O)N1CCN(C(=O)C[C@H]2C[C@@]3(C(=O)OC)C(=C[C@H](C4CCCC4)O[C@@H]3C)N(Cc3cccc4ccccc34)C2=O)CC1` gave SMARCA2 act inactive.
For CCCCN1CCN(C(=O)c2cn(C(C)c3ccccc3)nn2)CC1 (configuration not stated) the results were SMARCA2 act inactive.
Cc1ccc(C2NC(=O)c3c(sc(C)c3C)N2)c(O)c1 (configuration not stated) was read as SR-BI DiI inh inactive, SMARCA2 act inactive, SR-BI uptake up inactive, Yeast superoxide inactive and AHR act 49.1.
